ChEMBL document CHEMBL3822380, “Simple avarone mimetics as selective agents against multidrug resistant cancer cells” (Eur J Med Chem, 2016)
Values after ≈ are worked out from the molar mass of the structure shown. Active and inactive are the calls of the source.

Assays:
Micrococcus luteus [1] = assay: Antibacterial activity against Micrococcus luteus ATCC 10240 by broth microdilution method; assay type: functional
Procedure, shortened: (§1)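 Broth microdilution per NCCLS. Compounds dissolved in DMSO as 10 mg/mL stock, diluted in Mueller Hinton broth (bacteria) or Sabouraud dextrose broth (fungi). Amikacin served as the positive control for bacteria and nystatin for fungi.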

NCI-H460 [2] = assay: Cytotoxicity against human NCI-H460 cells after 72 hrs by MTT assay; assay type: functional, cell-based; conditions: NCI-H460, 72 h
Procedure, shortened: (§2)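 Seeding in 96-well plates at 1000 (NCI-H460), 2000 (NCI-H460/R) or 4000 (HaCaT) cells/well, treated after 24 h for 72 h. MTT at 0.4 mg/mL final, 4 h at 37 °C. Formazan dissolved in DMSO, absorbance read at 540 nm. Inhibition % = (1 − A treated/A untreated)×100. IC30 and IC50 obtained by linear regression.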

Escherichia coli = assay: Antibacterial activity against Escherichia coli ATCC 25922 by broth microdilution method; assay type: functional; procedure, shortened: as §1
Bacillus spizizenii = assay: Antibacterial activity against Bacillus subtilis ATCC 6633 by broth microdilution method; assay type: functional; procedure, shortened: as §1
[3] = Selectivity ratio of IC30/IC50 for human HaCaT cells to IC30/IC50 for human NCI-H460 cells; assay type: ADME, cell-based; conditions: HaCaT cells versus NCI-H460 cells
Procedure, shortened: (§3)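 Fold threshold of 1.5 used to call selectivity to cancer cells, resistance, or selectivity to MDR cells.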

NCI-H460 [4] = assay: Cytotoxicity against multidrug resistant human NCI-H460 cells after 72 hrs by MTT assay; assay type: functional, cell-based; conditions: NCI-H460, 72 h; procedure, shortened: as §2
Pseudomonas aeruginosa = assay: Antibacterial activity against Pseudomonas aeruginosa ATCC 9027 by broth microdilution method; assay type: functional; procedure, shortened: as §1
HaCaT [5] = assay: Cytotoxicity against human HaCaT cells after 72 hrs by MTT assay; assay type: cell-based; conditions: for IC50: Homo sapiens, HaCaT; for IC30: human, hacat; procedure, shortened: as §2
Staphylococcus aureus = assay: Antibacterial activity against Staphylococcus aureus ATCC 6538 by broth microdilution method; assay type: functional; procedure, shortened: as §1
[6] = Selectivity ratio of IC30/IC50 for human HaCaT cells to IC30/IC50 for multidrug resistant human NCI-H460 cells; assay type: ADME, cell-based; conditions: HaCaT cells versus multidrug resistant NCI-H460 cells; procedure, shortened: as §3
Salmonella enteritidis = assay: Antibacterial activity against Salmonella enterica subsp. enterica serovar Enteritidis ATCC 13076 by broth microdilution method; assay type: functional; procedure, shortened: as §1
NCI-H460 [7] = assay: Selectivity ratio of IC30/IC50 for human NCI-H460 cells to IC30/IC50 for multidrug resistant human NCI-H460 cells; assay type: functional; procedure, shortened: as §3
Micrococcus luteus [8] = assay: Antibacterial activity against Micrococcus luteus ATCC 4698 by broth microdilution method; assay type: functional; conditions: NCTC 2665; procedure, shortened: as §1
Candida albicans = assay: Antifungal activity against Candida albicans ATCC 10231 by broth microdilution method; assay type: functional; procedure, shortened: as §1
Clostridium sporogenes = assay: Antibacterial activity against Clostridium sporogenes ATCC 19404 by broth microdilution method; assay type: functional; procedure, shortened: as §1
Saccharomyces cerevisiae = assay: Antifungal activity against Saccharomyces cerevisiae ATCC 9763 by broth microdilution method; assay type: functional; procedure, shortened: as §1
Aspergillus brasiliensis = assay: Antifungal activity against Aspergillus brasiliensis ATCC 16404 by broth microdilution method; assay type: functional; procedure, shortened: as §1
NCI-H460 [9] = assay: Induction of apoptosis in multidrug resistant human NCI-H460 cells assessed as live cells at 25 uM after 72 hrs by annexin-V/propidium iodide staining-based flow cytometric analysis (reference value: 96.4%); assay type: functional
NCI-H460 [10] = assay: Induction of apoptosis in human NCI-H460 cells assessed as late apoptotic/necrotic cells at 25 uM after 72 hrs by annexin-V/propidium iodide staining-based flow cytometric analysis (reference value: 0.2%); assay type: functional
NCI-H460 [11] = assay: Induction of apoptosis in multidrug resistant human NCI-H460 cells assessed as late apoptotic/necrotic cells at 25 uM after 72 hrs by annexin-V/propidium iodide staining-based flow cytometric analysis (reference value: 1%); assay type: functional
NCI-H460 [12] = assay: Induction of apoptosis in multidrug resistant human NCI-H460 cells assessed as early apoptotic cells at 25 uM after 72 hrs by annexin-V/propidium iodide staining-based flow cytometric analysis (reference value: 1.1%); assay type: functional
NCI-H460 [13] = assay: Induction of apoptosis in multidrug resistant human NCI-H460 cells assessed as dead cells at 25 uM after 72 hrs by annexin-V/propidium iodide staining-based flow cytometric analysis (reference value: 1.5%); assay type: functional
Kocuria rhizophila = assay: Antibacterial activity against Kocuria rhizophila ATCC 9341 by broth microdilution method; assay type: functional; conditions: DC2201; procedure, shortened: as §1
Proteus hauseri = assay: Antibacterial activity against Proteus hauseri ATCC 13315 by broth microdilution method; assay type: functional; procedure, shortened: as §1
[14] = Induction of apoptosis in human HaCaT cells assessed as live cells at 25 uM after 72 hrs by annexin-V/propidium iodide staining-based flow cytometric analysis (reference value: 96.8%); assay type: cell-based; conditions: read-out: Activity
HaCaT [15] = assay: Induction of apoptosis in human HaCaT cells assessed as late apoptotic/necrotic cells at 25 uM after 72 hrs by annexin-V/propidium iodide staining-based flow cytometric analysis (reference value: 0.2%); assay type: cell-based
NCI-H460 [16] = assay: Induction of apoptosis in human NCI-H460 cells assessed as early apoptotic cells at 25 uM after 72 hrs by annexin-V/propidium iodide staining-based flow cytometric analysis (reference value: 0.3%); assay type: functional
HaCaT [17] = assay: Induction of apoptosis in human HaCaT cells assessed as dead cells at 25 uM after 72 hrs by annexin-V/propidium iodide staining-based flow cytometric analysis (reference value: 2.8%); assay type: cell-based
NCI-H460 [18] = assay: Induction of apoptosis in human NCI-H460 cells assessed as dead cells at 25 uM after 72 hrs by annexin-V/propidium iodide staining-based flow cytometric analysis (reference value: 1.2%); assay type: functional
NCI-H460 [19] = assay: Induction of apoptosis in human NCI-H460 cells assessed as live cells at 25 uM after 72 hrs by annexin-V/propidium iodide staining-based flow cytometric analysis (reference value: 98.3%); assay type: functional
NCI-H460 [20] = assay: Induction of superoxide anion generation in multidrug resistant human NCI-H460 cells at 25 uM after 72 hrs by DHE staining-based flow cytometric analysis relative to control; assay type: functional, cell-based
Procedure, shortened: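 Seeded as for cell death (50,000 or 100,000 cells/well), treated 72 h at 25 µM, with CDDP 5 µM as control. Adherent cells trypsinized and loaded with 1 µM DHE for 30 min at 37 °C in the dark, then washed twice in PBS. Flow cytometry at ex 488/em 585 nm (FL2-H). Mean fluorescence intensity corrected for autofluorescence and compared with untreated control.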

HaCaT [21] = assay: Induction of apoptosis in human HaCaT cells assessed as early apoptotic cells at 25 uM after 72 hrs by annexin-V/propidium iodide staining-based flow cytometric analysis (reference value: 0.2%); assay type: cell-based

Structure (SMILES) | MIC (Micrococcus luteus [1]) | IC30 (NCI-H460 [2]) | IC50 (NCI-H460 [2]) | MIC (Escherichia coli) | MIC (Bacillus spizizenii) | selectivity ratio [3] | IC30 (NCI-H460 [4]) | IC50 (NCI-H460 [4]) | MIC (Pseudomonas aeruginosa) | IC50 (HaCaT [5]) | IC30 (HaCaT [5]) | MIC (Staphylococcus aureus) | selectivity ratio [6] | MIC (Salmonella enteritidis) | selectivity ratio (NCI-H460 [7]) | MIC (Micrococcus luteus [8]) | MIC (Candida albicans) | MIC (Clostridium sporogenes) | MIC (Saccharomyces cerevisiae) | MIC (Aspergillus brasiliensis) | further results
CC(C)(C)C1=CC(=O)C=C(NCc2ccccc2)C1=O | 9 µM (≈ 2.42 µg/mL) | 5 µM | 14 µM | 9 µM (≈ 2.42 µg/mL) | 2320 µM (≈ 626 µg/mL) | ≤ 1.5 | 3 µM | 10 µM | 2320 µM (≈ 626 µg/mL) | 21 µM | 12 µM | 9 µM (≈ 2.42 µg/mL) | ≤ 1.5 | 4650 µM (≈ 1250 µg/mL) | <=1.5 | 4650 µM (≈ 1250 µg/mL) | 2320 µM (≈ 626 µg/mL) | 2320 µM (≈ 626 µg/mL) | 2320 µM (≈ 626 µg/mL) | 2320 µM (≈ 626 µg/mL) | 
CC(C)(C)C1=CC(=O)C(NCCc2ccccc2)=CC1=O | 4420 µM (≈ 1250 µg/mL) | 17 µM | 35 µM |  | 4420 µM (≈ 1250 µg/mL) | ≤ 1.5 | 11 µM | 33 µM | 2210 µM (≈ 626 µg/mL) | > 100 µM | > 100 µM |  | ≤ 1.5 | 4420 µM (≈ 1250 µg/mL) |  | 2210 µM (≈ 626 µg/mL) | 2210 µM (≈ 626 µg/mL) | 2210 µM (≈ 626 µg/mL) | 2210 µM (≈ 626 µg/mL) | 1110 µM (≈ 313 µg/mL) | Activity (NCI-H460 [9]): 81%; Activity (NCI-H460 [10]): 5.4%; Activity (NCI-H460 [11]): 3.6%; Activity (NCI-H460 [12]): 1.3%; Activity (NCI-H460 [13]): 14.1%; MIC (Kocuria rhizophila): 2210 µM (≈ 626 µg/mL); MIC (Proteus hauseri): 2210 µM (≈ 626 µg/mL); viability at 72 h, 25 µM [14]: 89.2%; Activity (HaCaT [15]): 1.7%; Activity (NCI-H460 [16]): 0.8%; Activity (HaCaT [17]): 8.3%; Activity (NCI-H460 [18]): 13%; Activity (NCI-H460 [19]): 80.8%; Activity (NCI-H460 [20]): inactive; Activity (HaCaT [21]): 0.8%
CCCCCCCCNC1=CC(=O)C(C(C)(C)C)=CC1=O | 2150 µM (≈ 626 µg/mL) | 18 µM | 70 µM | 4300 µM (≈ 1250 µg/mL) | 4300 µM (≈ 1250 µg/mL) | ≤ 1.5 | 21 µM | 65 µM | 2150 µM (≈ 626 µg/mL) | > 100 µM | > 100 µM | 4300 µM (≈ 1250 µg/mL) | ≤ 1.5 | 2150 µM (≈ 626 µg/mL) |  | 4300 µM (≈ 1250 µg/mL) | 4300 µM (≈ 1250 µg/mL) | 2150 µM (≈ 626 µg/mL) | 4300 µM (≈ 1250 µg/mL) | 2150 µM (≈ 626 µg/mL) | Activity (NCI-H460 [9]): 83.9%; Activity (NCI-H460 [10]): 1.7%; Activity (NCI-H460 [11]): 1.9%; Activity (NCI-H460 [12]): 0.2%; Activity (NCI-H460 [13]): 14%; MIC (Kocuria rhizophila): 4300 µM (≈ 1250 µg/mL); MIC (Proteus hauseri): 2150 µM (≈ 626 µg/mL); viability at 72 h, 25 µM [14]: 93.8%; Activity (HaCaT [15]): 0.5%; Activity (NCI-H460 [16]): 0.1%; Activity (HaCaT [17]): 5.7%; Activity (NCI-H460 [18]): 17.3%; Activity (NCI-H460 [19]): 80.9%; Activity (NCI-H460 [20]): inactive; Activity (HaCaT [21]): 0%
CCCCNC1=CC(=O)C=C(C[C@]2(C)[C@@H](C)CC[C@]3(C)C(C)=CCC[C@@H]23)C1=O |  | 9 µM | 16 µM |  |  |  | 3 µM | 6 µM |  | 16 µM | 11 µM |  |  |  | <=1.5 |  |  |  |  |  | 
